{
  "source": "PubChem BioAssay AID624165",
  "about": "(Southern Research Specialized Biocontainment Screening …, 2012)",
  "note": "Activity calls are given as the source filed them.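 Rule for the calls: active = inhibition of 30% or more at any tested concentration; inactive = the rest.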",
  "data": [
    {"tested_on": "Plasmodium falciparum M18 aspartyl aminopeptidase (PfM18AAP)", "experiment": "inhibition of P. falciparum M18 aspartyl aminopeptidase – biochemical, QFRET, H-Glu-NHMec substrate, set 3, selectivity assay for PFM1AAP inhibitor project, dose response (AID 624165)", "conditions": "Recombinant PfM18AAP, H-Glu-NHMec fluorogenic cleavage; series mostly up to 100 µM", "in_short": "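Control set: no-enzyme background wells. Material: recombinant PfM18AAP enzyme. Input: enzyme 5 µg/mL. Dosing: ten twofold doses from 100 µM. Schedule: reaction 90 min, room temperature. Measured by: fluorescence at 370/460 nm. Buffer or medium: pH 7.5 Tris, 2 mM CoCl2. Replication: triplicate. Reagent: fluorogenic substrate H-Glu-NHMec at 0.1 mM.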", "values": [
      {"smiles": "O=C(Nc1ccc2c(c1)OCO2)C1CCN(S(=O)(=O)c2ccc(Br)s2)CC1", "outcome": "inactive"},
      {"smiles": "O=C(NCc1cccc(F)c1)C1CCN(S(=O)(=O)c2ccc(Cl)s2)CC1", "outcome": "inactive"},
      {"smiles": "O=C(Nc1ccc2c(c1)OCO2)C1CCN(S(=O)(=O)c2ccc(Cl)s2)CC1", "outcome": "inactive"},
      {"smiles": "O=C(NCc1ccc(F)cc1)C1CCN(S(=O)(=O)c2ccc(Cl)s2)CC1", "outcome": "inactive"},
      {"smiles": "O=C(NCc1ccc(F)cc1)C1CCN(S(=O)(=O)c2sccc2Br)CC1", "outcome": "inactive"},
      {"smiles": "O=C(NCCc1ccc2c(c1)OCO2)C1CCN(S(=O)(=O)c2ccc(Br)cc2)CC1", "outcome": "inactive"},
      {"smiles": "O=C(NCc1ccc2c(c1)OCO2)C1CCN(S(=O)(=O)c2sccc2Br)CC1", "outcome": "inactive"},
      {"smiles": "O=C(NCc1cccc(F)c1)C1CCN(S(=O)(=O)c2cc(Br)c(Br)s2)CC1", "outcome": "inactive"},
      {"smiles": "O=C(Nc1ccc2c(c1)OCO2)C1CCN(S(=O)(=O)c2sccc2Br)CC1", "outcome": "inactive"},
      {"smiles": "O=C(NCCc1ccc2c(c1)OCO2)C1CCN(S(=O)(=O)c2ccc(Br)s2)CC1", "outcome": "inactive"},
      {"smiles": "O=C(NCc1ccccc1F)C1CCN(S(=O)(=O)c2sccc2Br)CC1", "outcome": "inactive"},
      {"smiles": "O=C(NCc1ccc(F)cc1)C1CCN(S(=O)(=O)c2cc(Br)c(Br)s2)CC1", "outcome": "inactive"},
      {"smiles": "O=C(Nc1ccc2c(c1)OCO2)C1CCN(S(=O)(=O)c2ccc(Br)cc2)CC1", "outcome": "inactive"},
      {"smiles": "O=C(NCc1ccc2c(c1)OCO2)C1CCN(S(=O)(=O)c2ccc(Cl)s2)CC1", "outcome": "inactive"},
      {"smiles": "O=C(NCCc1ccc2c(c1)OCO2)C1CCN(S(=O)(=O)c2cc(Br)c(Br)s2)CC1", "outcome": "inactive"},
      {"smiles": "O=C(NCc1ccc2c(c1)OCO2)C1CCN(S(=O)(=O)c2ccc(Br)s2)CC1", "outcome": "inactive"},
      {"smiles": "O=C(NCc1ccccc1F)C1CCN(S(=O)(=O)c2ccc(Br)cc2)CC1", "outcome": "inactive"},
      {"smiles": "O=C(NCc1ccc2c(c1)OCO2)C1CCN(S(=O)(=O)c2ccc(Br)cc2)CC1", "outcome": "inactive"},
      {"smiles": "O=C(Nc1ccc2c(c1)OCO2)C1CCN(S(=O)(=O)c2cc(Br)c(Br)s2)CC1", "outcome": "inactive"},
      {"smiles": "O=C(NCc1ccc2c(c1)OCO2)C1CCN(S(=O)(=O)c2cc(Br)c(Br)s2)CC1", "outcome": "inactive"},
      {"smiles": "O=C(NCc1cccc(F)c1)C1CCN(S(=O)(=O)c2sccc2Br)CC1", "outcome": "inactive"},
      {"smiles": "O=C(NCc1ccc(F)cc1)C1CCN(S(=O)(=O)c2ccc(Br)s2)CC1", "outcome": "inactive"},
      {"smiles": "O=C(NCc1ccc(F)cc1)C1CCN(S(=O)(=O)c2ccc(Br)cc2)CC1", "outcome": "inactive"},
      {"smiles": "O=C(NCc1ccccc1F)C1CCN(S(=O)(=O)c2cc(Br)c(Br)s2)CC1", "outcome": "inactive"},
      {"smiles": "O=C(NCc1ccccc1F)C1CCN(S(=O)(=O)c2ccc(Cl)s2)CC1", "outcome": "inactive"},
      {"smiles": "O=C(NCc1cccc(F)c1)C1CCN(S(=O)(=O)c2ccc(Br)s2)CC1", "outcome": "inactive"},
      {"smiles": "O=C(NCCc1ccc2c(c1)OCO2)C1CCN(S(=O)(=O)c2sccc2Br)CC1", "outcome": "inactive"},
      {"smiles": "O=C(NCc1cccc(F)c1)C1CCN(S(=O)(=O)c2ccc(Br)cc2)CC1", "outcome": "inactive"},
      {"smiles": "O=C(NCCc1ccc2c(c1)OCO2)C1CCN(S(=O)(=O)c2ccc(Cl)s2)CC1", "outcome": "inactive"},
      {"smiles": "O=C(NCc1ccccc1F)C1CCN(S(=O)(=O)c2ccc(Br)s2)CC1", "outcome": "inactive"}
    ]}
  ]
}
